p-CIP stab down: p/CIP protein destabilization; Q05BA5; F442A p/CIP-EGFP cells, EGFP fluorescence, 16 h; decrease of EGFP signal, % at 10 µM; actives 0.01% (n = 290,000); AID 1984;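 active = EGFP signal decrease of at least 30% at 10 µM or well 3 SD below plate mean, unless failing retest; inactive = the rest, including hits failing retest or dose response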
T cell modulator: T cell immune modulators affecting CD8 T cell-vesicle binding | 2C CD8+ T cell-vesicle binding, flow cytometry; stronger effect = lower value | actives 0.068% (n = 330,000) | response (vesicle binding), % at 7 µM;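 active = response, share of CD8 T cells binding vesicles, and their 90th percentile fluorescence all below set limits, cut at about 80% in these data, passing the limit was not always enough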;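 also: values below 100% mean blocked vesicle binding to the CD8+ T cells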
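System: murine 2C transgenic CD8+ T lymphocytes; also added: QL9-loaded Drosophila micro-vesicles; times: binding 1.5 h at 37 °C; measured by: flow cytometry, PE anti-B7-1 (FL2) versus Alexa647 anti-CD8 (FL8), PFA-fixed; control set: Peptide-free naked vesicles (low) and QL9 vesicles with 0.7% DMSO vehicle (high)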
GPR7 antagonist: blocks human GPR7 receptor signaling | GPR7-expressing cells, fluorescence antagonist assay | P48145 | inhibition, % at 4.4 µM | AID 1861 | actives 1.1% (n = 290,000); in the data active = inhibition above about 16%, passing the limit was not always enough;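 also: cells stimulated with the agonist NPW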
CHT block: inhibitors of human choline transporter CHT; Q9GZV3; CHT-expressing cells, membrane potential dye, choline response; stronger effect = lower value; B-score at 10 µM; actives 0.86% (n = 310,000); AID 488975;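 active = B-score over 3 SD under the library average, and starting fluorescence ratio not unusually high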;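 also: choline stimulus applied at its EC90 after an EC20 pre-addition; B-score computed on integrated fluorescence ratio after choline addition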
Target sequence (Q9GZV3 whole entry, looked up): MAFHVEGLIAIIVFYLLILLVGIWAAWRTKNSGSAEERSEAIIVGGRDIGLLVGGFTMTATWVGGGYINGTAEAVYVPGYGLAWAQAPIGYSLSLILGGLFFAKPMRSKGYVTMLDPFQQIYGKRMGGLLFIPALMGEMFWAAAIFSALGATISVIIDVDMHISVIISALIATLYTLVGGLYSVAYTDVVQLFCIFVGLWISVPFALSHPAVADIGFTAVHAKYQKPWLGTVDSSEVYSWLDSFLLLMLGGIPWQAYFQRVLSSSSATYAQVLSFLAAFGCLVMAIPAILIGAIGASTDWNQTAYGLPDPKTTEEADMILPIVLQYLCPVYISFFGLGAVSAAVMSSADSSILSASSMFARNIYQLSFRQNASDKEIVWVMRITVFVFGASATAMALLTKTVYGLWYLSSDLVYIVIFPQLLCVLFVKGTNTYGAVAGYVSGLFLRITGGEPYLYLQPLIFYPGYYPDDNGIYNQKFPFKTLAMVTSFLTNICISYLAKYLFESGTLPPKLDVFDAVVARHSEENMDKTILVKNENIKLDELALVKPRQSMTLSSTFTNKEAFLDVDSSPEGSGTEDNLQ
CHT PAM: allosterically activates the human high affinity choline transporter. Q9GZV3. CHT-expressing cells, membrane potential dye, choline EC20; stronger effect = higher value; LV-AA mutant CHT in HEK293 cells. B-score at 10 µM. actives 0.49% (n = 310,000). AID 488977;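 active = initial fluorescence not abnormally high and integrated response B-score, plate-corrected, over 3 SD above library mean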
Pemphigus Ab inh: human desmoglein-3 autoantibody binding inhibition; binding (percent of control), % at 10 µM; P32926; actives 0.48% (n = 310,000); DSG3-coupled beads, scFv-anti-DSG3-GFP binding, flow cytometry; stronger effect = lower value;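 active = binding more than 3 SD below its plate's average and above zero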;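 also: hits lower antibody fragment binding to DSG3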
Hits are given with their value; - = inactive; . = not tested or not shown. This is a sample that favours compounds with a hit; in the whole collection about 2.3% have one here.

SMILES | p-CIP stab down | T cell modulator | GPR7 antagonist | CHT block | CHT PAM | Pemphigus Ab inh
O=C(NCc1ccc(Cl)cc1)c1ccncc1 | - | - | - | - | - | 83
CC(C)NC(=O)c1ccc(N(Cc2ccccc2)S(C)(=O)=O)cc1 | - | - | - | - | - | 88
O=C(NCC(=O)N1CCN(S(=O)(=O)/C=C/c2ccccc2)CC1)c1ccccc1F | - | - | - | - | - | -
Cc1ccc(S(=O)(=O)N(CC(=O)NC2CC3CCC2C3)c2ccccc2)cc1 (centres undefined) | . | . | . | . | . | -
CC1(C)CC(=O)C=C(c2cc3ccccc3s2)C1 | . | - | . | - | - | 85
CC1(C)CCC[C@]2(C)C(CS(=O)c3ccccc3)=C(C=O)CC[C@@H]12 (some centres undefined) | . | - | . | - | - | -
Cc1ccc(Nc2nc(-c3ccncc3)nc3ccccc23)cc1 | - | - | - | - | - | -
CCN(CC)S(=O)(=O)c1ccc(Cl)c(C(=O)NNC(=O)c2csc(N3CCOCC3)n2)c1 | . | . | . | . | . | -
COCCNc1nc(-c2cc(C)n(CCc3ccc(OC)cc3)c2C)cs1 | - | - | - | - | - | 89
CN(Cc1cc2ccccc2[nH]c1=O)S(C)(=O)=O | - | - | - | - | - | 54.2
Cc1ccc(C(=O)NCCn2cc(SCC(=O)Nc3nnc(C)s3)c3ccccc32)cc1 | - | - | 19 | - | - | -
Cc1sc2ccc3sccc3c2[n+]1C | - | - | - | - | 12 | -
CC(NCc1ccccc1Cl)C(=O)Nc1ccc(S(=O)(=O)N2CCCC2)cc1 (centres undefined) | - | 0.0 | - | - | - | -
Cc1ccc(-c2nc(N3CCOCC3)sc2C(=O)N2CCCCC2)cc1 | - | - | 25 | - | - | -
COc1cccc(S(=O)(=O)N(C)C[C@@H]2OCc3cnnn3CCCC(=O)N([C@@H](C)CO)C[C@@H]2C)c1 | . | . | . | . | . | -
NS(=O)(=O)c1ccc(CCNC(=O)CSc2nc3ccsc3c(=O)n2Cc2ccccn2)cc1 | . | . | . | . | . | -
O=C1C=C(NCCc2cc(Br)c(O)c(Br)c2)C(=O)c2ncccc21 | . | . | . | . | . | 58
COCCn1c(C)cc(C(=O)CN2C(=O)NC3(CCCCCCC3)C2=O)c1C | - | 0.0 | - | - | - | -
CC1(c2ccc(OC(F)F)cc2)NC(=O)N(CC(=O)Nc2ccc(S(N)(=O)=O)cc2)C1=O (centres undefined) | - | - | - | - | - | -
CCOC(=O)c1c[nH]c2c3c(ccc2c1=O)CCCC3 | - | - | - | - | - | -
COc1ccc(OC)c(NS(=O)(=O)c2ccc3[nH]c(=O)[nH]c3c2)c1 | . | . | . | . | . | -
CCC(C(=O)NC(C)(C)C)N(Cc1ccc(OC)cc1)C(=O)c1snc(C(N)=O)c1N (centres undefined) | . | . | . | . | . | -
N=NC(=O)c1ccccc1Nc1c(O)[nH]c2ccccc12 | . | . | . | . | . | -
OCCNCC(O)Cn1c2ccccc2c2ccccc21 (centres undefined) | - | - | - | - | - | -
CCCCc1nc2cc(C(=O)N3CCN(c4cnccn4)CC3)ccc2o1 | - | - | - | -9.7 | - | -
SMILES | p-CIP stab down | T cell modulator | GPR7 antagonist | CHT block | CHT PAM | Pemphigus Ab inh
NNc1nc2c(-c3ccc(Cl)cc3)nnn2c2ccccc12 | - | - | - | - | - | 68.2
CC1(C)CN(c2ccsc2C(=O)O)C1=O | - | - | - | - | - | 56
O=c1cc(-c2ccccc2Cl)oc2c([N+](=O)[O-])c(O)cc(O)c12 | - | - | - | -13 | - | -
O=C1/C(=C/C=C/c2ccco2)SC(=S)N1c1ccc(O)cc1 | - | - | - | - | - | 78.4
Cc1cc(NC(=O)CS(=O)(=O)c2cn(Cc3ccc(F)cc3)c3ccccc23)no1 | - | - | - | - | - | -23
CC(=O)N(C(C)=O)c1ccc2c(c1)OCCO2 | . | . | . | . | . | -
Cc1cc(NC(=O)CS(=O)(=O)c2cn(Cc3cccc(F)c3)c3ccccc23)no1 | - | - | - | - | - | -
COC(=O)CSc1nc2sc3c(c2c(=O)n1C1CCCCC1)CCN(C)C3 | - | - | - | - | 8.8 | .
CC1C(=O)N(Cc2cn(Cc3ccco3)nn2)CCS(=O)(=O)N1Cc1ccc(-c2cccc(N(C)C)c2)cc1 (centres undefined) | . | . | . | . | . | -
CC(C)C(C(=O)O)N1C(=O)/C(=C/c2cccn2C)SC1=S (centres undefined) | - | - | - | - | - | -
CCCn1cnc2c(=S)nc(N)[nH]c21 | - | - | 18 | - | - | -
COc1cc2nc(N3CCNCC3)nc(N)c2cc1OC | - | - | - | -8.3 | - | -
C=CCn1c(O)c(N=NC(=S)Nc2ccccc2F)c2ccccc21 | - | - | - | - | - | 3.1
COc1ccccc1NS(=O)(=O)c1cc(NC(=O)CNC(=O)c2ccccc2)ccc1C | - | - | - | - | - | -
Cc1ccccc1OCCN1C(=O)C(=O)c2cccc(C)c21 | - | - | 21 | - | - | -
CCOC(=O)c1c(CSc2ccccc2)n(C)c2cc(Br)c(O)c(CN(C)C)c12 | - | - | - | - | - | -
c1csc(COc2ccccc2CNC2CCCCC2)c1 | - | - | 24 | - | - | -
CCC(C)(C)n1nnnc1C(c1ccc(OC)c(OC)c1)N1CCN(c2ccccc2)CC1 (centres undefined) | - | - | 18 | - | - | -
CC(Oc1ccccc1)C(=O)Nc1ccc(C(N)=O)cc1 (centres undefined) | - | - | - | - | - | -
O=C(Nc1ccc(C(F)(F)F)cc1-c1ccccc1)c1ccccc1 | - | - | - | - | - | 65.4
CC1=C(C)/C(=N\OS(=O)(=O)c2ccccc2)C=CC1=O | - | - | 58 | - | - | -
O=C(CN(CCO)Cc1ccccc1)N1CCN(S(=O)(=O)c2ccccc2)CC1 | . | . | . | . | . | -
c1cc(C2OCCO2)cs1 | . | . | . | . | . | -
CCOC(=O)c1ccc(S(=O)(=O)N2CCC(C(=O)NCC3COc4ccccc4O3)CC2)cc1 (centres undefined) | . | . | . | . | . | -
O=C1CSC(c2ccncc2)N1Cc1ccccc1 (centres undefined) | - | - | - | - | - | -
O=C(CNC(=O)c1cccc(-n2cccc2)c1)Nc1ccccc1Br | . | . | . | . | . | -
CCN1CCN(c2nc3ccccc3n3cnnc23)CC1 | - | - | - | - | - | -
CN(Cc1ccccc1)C(=O)CN1CCN(S(=O)(=O)c2ccccc2F)CC1 | . | . | . | . | . | -
COC(=O)Cn1cc(C(=O)OC)c2ccccc21 | - | - | 21 | - | - | -
CCOc1ccc(C2=Nn3c(nnc3-c3ccccc3OC)SC2)cc1 | - | - | - | -5.3 | - | -
